Measured values reported in ChEMBL document CHEMBL3856258, “Phosphonate-based irreversible inhibitors of human γ-glutamyl transpeptidase (GGT). GGsTop is a non-toxic and highly selective inhibitor with critical electrostatic interaction with an active-site residue Lys562 for enhanced inhibitory activity” (Bioorg Med Chem, 2016).
Calls of active or inactive are those of the source. The calls are words filed in the database; no cut-off is given here.

Assays:
Salmonella typhimurium [1] = assay: Genotoxicity in Salmonella typhimurium TA98 assessed as number of revertant colonies per plate at 185 ug/plate after 20 mins in presence of S9 fraction by Ames test (reference value: 26); type: toxicity, organism-based; conditions: salmonella enterica subsp. enterica serovar typhimurium
[2] = Cytotoxicity against CHL cells assessed as growth rate at 5.41 ug/ml preincubated for 6 hrs followed by 18 hrs incubation in fresh medium in presence of S9 fraction by MTT assay relative to control; type: toxicity, cell-based, Cricetulus griseus; conditions: chinese hamster, read-out: Activity
Escherichia coli [3] = assay: Genotoxicity in Escherichia coli WP2uvrA assessed as number of revertant colonies per plate at 1667 ug/plate after 20 mins in absence of S9 fraction by Ames test (reference value: 24); type: toxicity; conditions: s9, 20 min
Escherichia coli [4] = assay: Genotoxicity in Escherichia coli WP2uvrA assessed as number of revertant colonies per plate at 556 ug/plate after 20 mins in presence of S9 fraction by Ames test (reference value: 26); type: toxicity; conditions: s9, 20 min
[5] = Cytotoxicity against CHL cells assessed as growth rate at 13.5 ug/ml after 24 hrs in absence of S9 fraction by MTT assay relative to control; type: toxicity, cell-based, Cricetulus griseus; conditions: chinese hamster, read-out: Activity
Salmonella typhimurium [6] = assay: Genotoxicity in Salmonella typhimurium TA1535 assessed as number of revertant colonies per plate at 5000 ug/plate after 20 mins in absence of S9 fraction by Ames test (reference value: 15); type: toxicity, organism-based; conditions: salmonella enterica subsp. enterica serovar typhimurium
[7] = Cytotoxicity against CHL cells assessed as structural aberrations at 825 ug/ml preincubated for 6 hrs followed by 18 hrs incubation in fresh medium in presence of S9 fraction by Giemsa-staining-based microscopic analysis; type: toxicity, cell-based, Cricetulus griseus; conditions: chinese hamster
[8] = Cytotoxicity against CHL cells assessed as growth rate at 528 ug/ml after 24 hrs in absence of S9 fraction by MTT assay relative to control; type: toxicity, cell-based, Cricetulus griseus; conditions: chinese hamster, read-out: Activity
[9] = Cytotoxicity against CHL cells assessed as growth rate at 13.5 ug/ml preincubated for 6 hrs followed by 18 hrs incubation in fresh medium in presence of S9 fraction by MTT assay relative to control; type: toxicity, cell-based, Cricetulus griseus; conditions: chinese hamster, read-out: Activity
Salmonella typhimurium [10] = assay: Genotoxicity in Salmonella typhimurium TA100 assessed as number of revertant colonies per plate at 556 ug/plate after 20 mins in absence of S9 fraction by Ames test (reference value: 123); type: toxicity, organism-based; conditions: salmonella enterica subsp. enterica serovar typhimurium
Rattus norvegicus = species on record: Rattus norvegicus; assay: Cytotoxicity against Wistar rat BSC assessed as reduction in cell viability up to 1 mM after 24 hrs by neutral red method; type: toxicity
[11] = Cytotoxicity against CHL cells assessed as chromatid gap at 1650 ug/ml preincubated for 6 hrs followed by 18 hrs incubation in fresh medium in presence of S9 fraction by Giemsa-staining-based microscopic analysis; type: toxicity, cell-based, Cricetulus griseus; conditions: chinese hamster
[12] = Cytotoxicity against CHL cells assessed as chromatid gap at 1650 ug/ml preincubated for 6 hrs followed by 18 hrs incubation in fresh medium in absence of S9 fraction by Giemsa-staining-based microscopic analysis; type: toxicity, cell-based, Cricetulus griseus; conditions: chinese hamster
[13] = Cytotoxicity against CHL cells assessed as growth rate at 3300 ug/ml after 24 hrs in absence of S9 fraction by MTT assay relative to control; type: toxicity, cell-based, Cricetulus griseus; conditions: chinese hamster, read-out: Activity
[14] = Cytotoxicity against human CCD-1059SK cells assessed as morphological change up to 1 mM after 24 hrs by inverted microscopic analysis; type: toxicity, cell-based
Outline: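 Human skin fibroblasts (CCD-1059SK), passages 10–20, grown in DMEM with 10% FBS and antibiotics at 37 °C under 5% CO2. Plated at 3 × 10^4 cells/mL on chamber slides and pre-incubated 24 h. Then exposed 24 h to 0, 5, 10, 20, 50 or 1000 µM in DMEM (from aqueous solution); water-only control. Morphology checked by inverted microscopy.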

Homo sapiens = species on record: Homo sapiens; assay: Irreversible inhibition of human GGT using gamma-Glu-AMC as substrate assessed as association rate constant by […] analysis
Outline: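 The enzyme source was a commercial human GGT preparation carrying bovine serum albumin as stabilizer (GGT <1% of protein). Hydrolytic activity was followed with γ-Glu-AMC as substrate. Irreversible inactivation was expressed as kon, the second-order rate constant for the inhibitor–enzyme reaction.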

[15] = Cytotoxicity against CHL cells assessed as chromatid gap at 3300 ug/ml preincubated for 6 hrs followed by 18 hrs incubation in fresh medium in absence of S9 fraction by Giemsa-staining-based microscopic analysis; type: toxicity, cell-based, Cricetulus griseus; conditions: chinese hamster
Salmonella typhimurium [16] = assay: Genotoxicity in Salmonella typhimurium TA1535 assessed as number of revertant colonies per plate at 185 ug/plate after 20 mins in presence of S9 fraction by Ames test (reference value: 13); type: toxicity, organism-based; conditions: salmonella enterica subsp. enterica serovar typhimurium
Salmonella typhimurium [17] = assay: Genotoxicity in Salmonella typhimurium TA98 assessed as number of revertant colonies per plate at […] ug/plate after 20 mins in presence of S9 fraction by Ames test (reference value: 26); type: toxicity, organism-based; conditions: salmonella enterica subsp. enterica serovar typhimurium
Salmonella typhimurium [18] = assay: Genotoxicity in Salmonella typhimurium TA100 assessed as number of revertant colonies per plate at 185 ug/plate after 20 mins in presence of S9 fraction by Ames test (reference value: 142); type: toxicity, organism-based; conditions: salmonella enterica subsp. enterica serovar typhimurium
[19] = Cytotoxicity against CHL cells assessed as growth rate at 1320 ug/ml preincubated for 6 hrs followed by 18 hrs incubation in fresh medium in absence of S9 fraction by MTT assay relative to control; type: toxicity, cell-based, Cricetulus griseus; conditions: chinese hamster, read-out: Activity
Salmonella typhimurium [20] = assay: Genotoxicity in Salmonella typhimurium TA98 assessed as number of revertant colonies per plate at 5000 ug/plate after 20 mins in absence of S9 fraction by Ames test (reference value: 21); type: toxicity, organism-based; conditions: salmonella enterica subsp. enterica serovar typhimurium
[21] = Cytotoxicity against CHL cells assessed as structural aberrations at 1650 ug/ml preincubated for 6 hrs followed by 18 hrs incubation in fresh medium in absence of S9 fraction by Giemsa-staining-based microscopic analysis; type: toxicity, cell-based, Cricetulus griseus; conditions: chinese hamster
Salmonella typhimurium [22] = assay: Genotoxicity in Salmonella typhimurium TA1537 assessed as number of revertant colonies per plate at 556 ug/plate after 20 mins in presence of S9 fraction by Ames test (reference value: 15); type: toxicity, organism-based; conditions: salmonella enterica subsp. enterica serovar typhimurium
[23] = Cytotoxicity against CHL cells assessed as structural aberrations at 825 ug/ml preincubated for 6 hrs followed by 18 hrs incubation in fresh medium in absence of S9 fraction by Giemsa-staining-based microscopic analysis; type: toxicity, cell-based, Cricetulus griseus; conditions: chinese hamster
Salmonella typhimurium [24] = assay: Genotoxicity in Salmonella typhimurium TA1537 assessed as number of revertant colonies per plate at 61.7 ug/plate after 20 mins in absence of S9 fraction by Ames test (reference value: 9); type: toxicity, organism-based; conditions: salmonella enterica subsp. enterica serovar typhimurium
Escherichia coli [25] = assay: Genotoxicity in Escherichia coli WP2uvrA assessed as number of revertant colonies per plate at 185 ug/plate after 20 mins in absence of S9 fraction by Ames test (reference value: 24); type: toxicity; conditions: s9, 20 min
Salmonella typhimurium [26] = assay: Genotoxicity in Salmonella typhimurium TA100 assessed as number of revertant colonies per plate at 61.7 ug/plate after 20 mins in absence of S9 fraction by Ames test (reference value: 123); type: toxicity, organism-based; conditions: salmonella enterica subsp. enterica serovar typhimurium
Salmonella typhimurium [27] = assay: Genotoxicity in Salmonella typhimurium TA98 assessed as number of revertant colonies per plate at 5000 ug/plate after 20 mins in presence of S9 fraction by Ames test (reference value: 26); type: toxicity, organism-based; conditions: salmonella enterica subsp. enterica serovar typhimurium
[28] = system: Gamma-glutamyltranspeptidase 1 (Homo sapiens); assay: Inhibition of human wild-type N-terminal truncated GGT expressed in baculovirus infected High Five cells at 1 mM using gamma-Glu-PNA as substrate after 1 min by spectrophotometric method; conditions: BTI-TN-5B1-4
[29] = Cytotoxicity against CHL cells assessed as structural aberrations at 3300 ug/ml after 24 hrs by Giemsa-staining-based microscopic analysis; type: toxicity, cell-based, Cricetulus griseus; conditions: chinese hamster

With COP(=O)(CCC(N)C(=O)O)Oc1cccc(CC(=O)O)c1 (stereo unspecified) the Activity (Salmonella typhimurium [1]) was 34, the viability at 18 h, 5.41 ug/ml [2] was 102% and the Activity (Escherichia coli [3]) was 29. It also gave an Activity (Escherichia coli [4]) of 27, a viability at 24 h, 13.5 ug/ml [5] of 103% and an Activity (Salmonella typhimurium [6]) of 13. The Activity [7] was 1%, the viability at 24 h, 528 ug/ml [8] was 96% and the viability at 18 h, 13.5 ug/ml [9] was 103%. The Activity (Salmonella typhimurium [10]) was 118, the Activity (Rattus norvegicus) was “Non-Toxic” and the Activity [11] was 1%. The Activity [12] was 0%, the viability at 24 h, 3300 ug/ml [13] was 79.5% and the Activity [14] was “Non-Toxic”. For the same compound, the K (Homo sapiens) was 51 M⁻¹ s⁻¹, the Activity [15] was 0% and the Activity (Salmonella typhimurium [16]) was 13. For the same compound, the Activity (Salmonella typhimurium [17]) was 25, the Activity (Salmonella typhimurium [18]) was 147 and the viability at 18 h, 1320 ug/ml [19] was 95.7%. For the same compound, the Activity (Salmonella typhimurium [20]) was 24, the Activity [21] was 0% and the Activity (Salmonella typhimurium [22]) was 16. The Activity [23] was 3%, the Activity (Salmonella typhimurium [24]) was 12 and the Activity (Escherichia coli [25]) was 23. The Activity (Salmonella typhimurium [26]) was 148, the Activity (Salmonella typhimurium [27]) was 27 and the inhibition [28] was “Active”. It also gave an Activity [29] of 1%.
